Test results taken from PubChem BioAssay.
Active and inactive are the calls of the source.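 How the source made its calls, unless noted: active means inhibition at or above 50% at 10 µM; inactive means inhibition below 50%.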

Key:
[1] = inhibitors of TNFa-induced NFkB p65 translocation, primary screen, imaging, HUVEC, MLSMR starter and 10KST1 sets (AID 438;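 active means inhibition above 20% together with a positive visual image hit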;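 further: compound added about 3h40 before a 20 min TNFalpha stimulation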;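 on inhibition: signal is the nuclear over cytoplasmic p65 intensity ratio per well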); conditions: HUVEC TNFa-induced p65 nuclear translocation; cell count: measured here: nuclei count (cytotoxicity indicator), at 2.08 µM; inhibition: at 2 µM, stronger effect = higher value, 0% TNFa-plus-vehicle, 100% no-TNFa wells
[2] = inhibitors of mutant huntingtin aggregation, primary screen, imaging, exon1htt(103Q)mCFP cells, high-content imaging (AID 483;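 active means visual image review flags a hit and inhibition of aggregation exceeds 20%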;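 further: compound exposure lasted 3 days before fixation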;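 on nuclei count: percent of the per-plate median nuclei count of sample wells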); conditions: exon1htt(103Q)mCFP cell line, aggregate imaging, at 2 µM; inhibition of aggregation: stronger effect = higher value; nuclei count: measured here: cell count, toxicity
[3] = inhibitors of E-selectin induction by TNFa, primary screen, imaging, HUVEC, immunofluorescence, MLSMR starter and 10KST1 sets (AID 487;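 active means visually confirmed hit in the image check and inhibition above 20%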;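 on inhibition: signal is fraction of cell area covered by stained E-selectin grains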;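 on nuclei count: 100% = median nuclei count of all wells on the same plate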); conditions: HUVEC TNFalpha-induced E-selectin immunofluorescence imaging, at 2 µM; inhibition: stronger effect = higher value; nuclei count: measured here: cell number, toxicity
[4] = biological target: Voltage-gated potassium channel subunit beta-2 (Rattus norvegicus) (UniProt P62483); test: KvBeta enzyme negative modulators, primary screen, biochemical, NADPH fluorescence (AID 622;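 active means fluorescence slope higher than the sample average by over 3 SD, cut at about -0.22 in these data, passing the limit was not always enough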;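 further: slope of raw intensity against log time taken from 70 to 1610 s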); conditions: recombinant KvBeta, 4-cyanobenzaldehyde reduction, at 10 µM, stronger effect = higher value
[5] = biological target: Voltage-gated potassium channel subunit beta-2 (Rattus norvegicus) (UniProt P62483); test: KvBeta positive modulators, primary screen, biochemical, NADPH fluorescence (AID 623;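 active means NADPH fluorescence slope more negative than the mean of all samples by about 3 SD, 99.7% confidence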;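 further: fluorescence intensity change per second fitted from 20 to 320 s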); conditions: Recombinant KvBeta, NADPH fluorescence decrease slope, 10 min; at 10 µM; stronger effect = lower value
[6] = biological target: Muscarinic acetylcholine receptor M4 (Homo sapiens) (UniProt P08173); test: compounds altering M4/GIRK thallium flux, either direction, primary screen, M4 allosteric agonist project, cell-based, HEK293 M4/GIRK, BTC-AM (AID 625;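 active means fluorescence slope after compound addition differing from the mean of all tested samples at 99.7% confidence, mostly higher but some lower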;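 further: thallium influx through GIRK channels coupled to M4 in HEK293 cells with BTC-AM dye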); conditions: at 10 µM, actives lie on both sides
Method in brief: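 Assay system: HEK293 cells with M4 receptor and GIRK channels / Controls: carbachol and DMSO controls / Schedule: 1 h dye loading, 2 min kinetic read / Technique: kinetic fluorescence with BTC-AM dye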

[7] = inhibitors of Sendai virus-induced IRF3 signaling, primary screen, TLR/RLR signaling modifier project, cell-based, Sendai virus stimulus, luciferase, 10K MLSCN set (AID 602276); conditions: HEK293 RL24 IRF3 luciferase reporter, at 10 µM, stronger effect = higher value;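 further: firefly luciferase from ISG56 promoter only with Renilla not read in this screen; 0% = Sendai virus plus DMSO and 100% = medium plus DMSO without virus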
[8] = inhibitors of poly I:C-induced TLR3 signaling, primary screen, cell-based, poly I:C stimulus, luciferase, 10K MLSCN set (AID 602277;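 active means inhibition of the reporter signal at or above 50%; inactive means inhibition below 50%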); conditions: HEK293-TLR3 RL24 IRF3 luciferase reporter, at 10 µM, stronger effect = higher value

Muscarinic acetylcholine receptor M4 (Homo sapiens), sequence (P08173 whole entry, looked up): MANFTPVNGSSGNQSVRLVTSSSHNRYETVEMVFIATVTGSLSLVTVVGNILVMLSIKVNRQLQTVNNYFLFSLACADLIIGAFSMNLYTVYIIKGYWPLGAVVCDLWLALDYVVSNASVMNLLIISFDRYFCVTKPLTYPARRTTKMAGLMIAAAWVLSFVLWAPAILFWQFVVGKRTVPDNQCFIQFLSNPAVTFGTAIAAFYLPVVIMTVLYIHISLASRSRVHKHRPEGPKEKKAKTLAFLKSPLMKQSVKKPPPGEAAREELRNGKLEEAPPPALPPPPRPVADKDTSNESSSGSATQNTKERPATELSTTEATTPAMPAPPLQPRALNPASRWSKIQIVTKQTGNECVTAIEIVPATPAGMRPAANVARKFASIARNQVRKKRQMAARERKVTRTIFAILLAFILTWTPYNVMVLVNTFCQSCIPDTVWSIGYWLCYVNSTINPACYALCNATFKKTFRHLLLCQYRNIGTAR
Voltage-gated potassium channel subunit beta-2 (Rattus norvegicus), sequence (P62483 whole entry, looked up): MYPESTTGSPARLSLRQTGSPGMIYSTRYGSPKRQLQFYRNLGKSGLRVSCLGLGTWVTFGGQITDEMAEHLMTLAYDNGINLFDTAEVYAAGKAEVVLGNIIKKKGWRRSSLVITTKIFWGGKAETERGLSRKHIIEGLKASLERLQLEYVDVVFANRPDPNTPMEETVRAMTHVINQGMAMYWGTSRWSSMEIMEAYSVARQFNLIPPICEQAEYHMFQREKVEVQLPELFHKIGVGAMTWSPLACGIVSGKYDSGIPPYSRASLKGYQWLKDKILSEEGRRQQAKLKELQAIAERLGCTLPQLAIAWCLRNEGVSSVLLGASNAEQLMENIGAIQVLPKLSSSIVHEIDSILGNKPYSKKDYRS

SMILES | cell count [1] | inhibition [1] | inhibition of aggregation [2] | nuclei count [2] | inhibition [3] | nuclei count [3] | fluorescence slope [4] | NADPH fluorescence slope [5] | fluorescence slope [6] | inhibition [7] | inhibition [8]
Cc1cc(C)c(NC(=O)C2CCCN2CCO)c(C)c1 (stereo unspecified) | 553 | -0.3% (inactive) | -3.4% (inactive) | 92.5% | -4.2% (inactive) | 84.4% | -0.514 (inactive) | -6.1e-05 (inactive) | 0.00468 (inactive) | -8.07% (inactive) | -8.13% (inactive)
O=C(CN1C(=O)c2cccc3cccc1c23)Nc1ccccc1C(=O)NCc1ccco1 | 584 | -29.6% (inactive) | -3.5% (inactive) | 98.7% | -37.6% (inactive) | 105% | -0.0129 (inactive) | -5.3e-06 (inactive) | 0.00606 (inactive) | 8.08% (inactive) | 13.4% (inactive)
CCN(CC)S(=O)(=O)c1ccc2oc(C(=O)O)c(C)c2c1 | 335 | 12.8% (inactive) | 39.6% (inactive) | 85.6% | -89.3% (inactive) | 104% | -0.473 (inactive) | 0.000115 (inactive) | 0.00522 (inactive) | 5.96% (inactive) | 11.9% (inactive)
Cc1ccc(C2CC(c3cccc(Br)c3)Nc3nnnn32)cc1 (stereo unspecified) | 460 | -10% (inactive) | -4.9% (inactive) | 90.9% | -1.3% (inactive) | 79.9% | -0.579 (inactive) | 1.4e-05 (inactive) | 0.00604 (inactive) | 25.2% (inactive) | 26% (inactive)
CCNc1oc(COc2ccccc2F)nc1C#N | 318 | 14.7% (inactive) | -13.4% (inactive) | 106% | -8.8% (inactive) | 94.1% | -0.578 (inactive) | -2.3e-07 (inactive) | 0.00601 (inactive) | 0.938% (inactive) | -48.6% (inactive)
Cc1ccc(-c2nnc(-c3ccc(Br)cc3)o2)o1 | 454 | 0.5% (inactive) | -10.6% (inactive) | 116% | -31.4% (inactive) | 102% | -0.389 (inactive) | -3e-05 (inactive) | 0.00923 (inactive) | -38.9% (inactive) | -108% (inactive)
O=C(Cn1ncc2ccccc21)N1CCN(c2cccc(C(F)(F)F)c2)CC1 | 659 | -5.8% (inactive) | 1.3% (inactive) | 114% | -16.1% (inactive) | 122% | -0.378 (inactive) | -2.5e-05 (inactive) | 0.00602 (inactive) | 12% (inactive) | 21.1% (inactive)
CC(C)C(=O)Nc1nnc(CCc2nnc(NC(=O)C(C)C)s2)s1 | 793 | -10.1% (inactive) | 9.8% (inactive) | 89.2% | -80.3% (inactive) | 114% | -0.552 (inactive) | 1.7e-05 (inactive) | 0.00508 (inactive) | 14.6% (inactive) | 19.9% (inactive)
O=C(CN1C(=O)C2CC=C(Cl)CC2C1=O)Nc1ccc(C(=O)O)cc1 (stereo unspecified) | 442 | 3.4% (inactive) | 10.1% (inactive) | 110% | -205% (inactive) | 122% | -0.569 (inactive) | -7.9e-05 (inactive) | 0.00409 (inactive) | 19.2% (inactive) | 20.6% (inactive)
O=S(=O)(c1ccc(OCC(O)CN2CCc3ccccc3C2)cc1)N1CCOCC1 (stereo unspecified) | 749 | 1.6% (inactive) | 6.1% (inactive) | 114% | -51.2% (inactive) | 132% | -0.549 (inactive) | 1.9e-05 (inactive) | 0.00569 (inactive) | 15.9% (inactive) | 26.7% (inactive)
CC1c2nc3ccccc3n2C(CC(=O)NCc2ccccn2)C(=O)N1Cc1ccccc1 (stereo unspecified) | 678 | -3.4% (inactive) | -12.5% (inactive) | 119% | -115% (inactive) | 119% | -0.505 (inactive) | -1.2e-05 (inactive) | 0.0053 (inactive) | 15% (inactive) | 22.6% (inactive)
Cc1cccc(N(CC(N)=O)S(C)(=O)=O)c1C | 369 | -5.2% (inactive) | 6.8% (inactive) | 100% | -129% (inactive) | 122% | -0.551 (inactive) | -0.000105 (inactive) | 0.00412 (inactive) | 11% (inactive) | 14.1% (inactive)
CCOc1cc2[nH]c(=O)n(CCCCC(=O)N3CCCCCC3)c(=O)c2cc1OCC | 218 | 2.2% (inactive) | 4.8% (inactive) | 86.8% | 14.4% (inactive) | 89.8% | -0.437 (inactive) | -0.00041 (inactive) | 0.00663 (inactive) | 14.3% (inactive) | 18.4% (inactive)
O=C(COc1ccccc1Cl)N1CCCC1 | 236 | 11.7% (inactive) | -1.6% (inactive) | 83.7% | -66.3% (inactive) | 152% | -0.528 (inactive) | 2.9e-05 (inactive) | 0.00495 (inactive) | -16% (inactive) | -18.4% (inactive)
CCN(CC)CCNC(=O)C1CCN(S(=O)(=O)N2CCCCC2)CC1 | 634 | 2.6% (inactive) | -30.2% (inactive) | 48.9% | -41.5% (inactive) | 109% | -0.412 (inactive) | 2.2e-05 (inactive) | 0.00434 (inactive) | 11.3% (inactive) | 15.8% (inactive)
COc1ccc(C2C(C(C)=O)=C(C)N=c3s/c(=C\c4ccc5c(c4)OCO5)c(=O)n32)c(OC)c1 (stereo unspecified) | 340 | -19.3% (inactive) | 12.7% (inactive) | 118% | 3.3% (inactive) | 115% | -0.568 (inactive) | -1.5e-05 (inactive) | 0.00431 (inactive) | -6% (inactive) | 20.7% (inactive)
CCN(c1ccccc1)S(=O)(=O)c1ccc(F)cc1C | 207 | 4.7% (inactive) | -4.7% (inactive) | 66.7% | -11.8% (inactive) | 119% | -0.58 (inactive) | -2.3e-05 (inactive) | 0.00509 (inactive) | 12.3% (inactive) | 22.6% (inactive)
CSc1nc(N2CCOCC2)c2c(c1C#N)CCCCC2 | 690 | -11.9% (inactive) | -18.9% (inactive) | 117% | -4.6% (inactive) | 111% | -0.579 (inactive) | 2.1e-05 (inactive) | 0.00519 (inactive) | 23% (inactive) | 27.5% (inactive)
O=c1c(F)cn(C2CCCO2)c(=O)n1Cc1c(F)cccc1Cl (stereo unspecified) | 738 | -7.1% (inactive) | -9.4% (inactive) | 103% | -114% (inactive) | 140% | -0.549 (inactive) | -1.3e-05 (inactive) | 0.00479 (inactive) | 5.15% (inactive) | 13.2% (inactive)
CCN(CC)C(=O)Oc1ccccc1NC(C)=O | 366 | -3.9% (inactive) | 17.2% (inactive) | 85.8% | -63.5% (inactive) | 121% | -0.221 (inactive) | 2.5e-07 (inactive) | 0.00764 (inactive) | 20.6% (inactive) | 13.2% (inactive)
Cc1cc(C)c2oc(=O)cc(CN3CCOCC3)c2c1 | 647 | 2% (inactive) | 4.4% (inactive) | 87.2% | -10.1% (inactive) | 99.8% | -0.551 (inactive) | 2.5e-06 (inactive) | 0.00519 (inactive) | 15.5% (inactive) | 25.5% (inactive)
CCOC(=O)N1CCN(c2cc3[nH]c(=S)[nH]c3cc2F)CC1 | 792 | 0% (inactive) | -5.7% (inactive) | 104% | -135% (inactive) | 136% | -0.525 (inactive) | -2.4e-05 (inactive) | 0.00501 (inactive) | 17.8% (inactive) | 20.8% (inactive)
OCCN1CCN(CC(O)COc2ccc3ccccc3c2)CC1 (stereo unspecified) | 581 | -10.8% (inactive) | 0.6% (inactive) | 101% | -51.6% (inactive) | 106% | -0.414 (inactive) | -7.3e-05 (inactive) | 0.00595 (inactive) | 11.6% (inactive) | 15.2% (inactive)
CCOC(=O)CNC(=O)Cn1cnc2c(nnn2-c2cccc(Cl)c2)c1=O | 629 | -10% (inactive) | -8.9% (inactive) | 140% | -41.7% (inactive) | 110% | -0.477 (inactive) | 4.8e-05 (inactive) | 0.00553 (inactive) | -3.21% (inactive) | 5.01% (inactive)
O=C(Nc1ccc(S(=O)(=O)NC2CCCC2)cc1)c1cnccn1 | 288 | 1.5% (inactive) | 0.6% (inactive) | 97.1% | -54% (inactive) | 117% | -0.543 (inactive) | -1.1e-05 (inactive) | 0.00448 (inactive) | 10.3% (inactive) | 11.7% (inactive)
COC(=O)c1ccc(COc2ncnc3c(Cl)cc(Cl)cc23)o1 | 406 | -5% (inactive) | 25.5% (inactive) | 74.4% | 59.9% (inactive) | 78.8% | -0.433 (inactive) | -0.000426 (inactive) | 0.00494 (inactive) | 2.59% (inactive) | 1.58% (inactive)
